Results as given in ChEMBL document CHEMBL1138049, “Evaluation of small-molecule modulators of the luteinizing hormone/choriogonadotropin and thyroid stimulating hormone receptors: structure-activity relationships and selective binding patterns” (J Med Chem, 2006).

molecular target: Lutropin-choriogonadotropic hormone receptor (Homo sapiens) (UniProt P22888); experiment: Agonist activity at LHCGR expressed in HEK293 EM cells measured by intracellular cAMP accumulation relative to LH; format: functional, cell-based
Outline: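 Human LHCGR stably expressed in HEK 293 EM cells, cultured 48 h, then incubated 1 h in serum-free DMEM with 1 mM IBMX and compound (0-100 µM) at 5% CO₂. Cells were lysed and cAMP measured by enzyme immunoassay. […] Efficacy is % of maximal response to human LH (1000 ng/ml). Two independent experiments, each in duplicate.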

Sequence of Lutropin-choriogonadotropic hormone receptor (Homo sapiens) (P22888 whole entry): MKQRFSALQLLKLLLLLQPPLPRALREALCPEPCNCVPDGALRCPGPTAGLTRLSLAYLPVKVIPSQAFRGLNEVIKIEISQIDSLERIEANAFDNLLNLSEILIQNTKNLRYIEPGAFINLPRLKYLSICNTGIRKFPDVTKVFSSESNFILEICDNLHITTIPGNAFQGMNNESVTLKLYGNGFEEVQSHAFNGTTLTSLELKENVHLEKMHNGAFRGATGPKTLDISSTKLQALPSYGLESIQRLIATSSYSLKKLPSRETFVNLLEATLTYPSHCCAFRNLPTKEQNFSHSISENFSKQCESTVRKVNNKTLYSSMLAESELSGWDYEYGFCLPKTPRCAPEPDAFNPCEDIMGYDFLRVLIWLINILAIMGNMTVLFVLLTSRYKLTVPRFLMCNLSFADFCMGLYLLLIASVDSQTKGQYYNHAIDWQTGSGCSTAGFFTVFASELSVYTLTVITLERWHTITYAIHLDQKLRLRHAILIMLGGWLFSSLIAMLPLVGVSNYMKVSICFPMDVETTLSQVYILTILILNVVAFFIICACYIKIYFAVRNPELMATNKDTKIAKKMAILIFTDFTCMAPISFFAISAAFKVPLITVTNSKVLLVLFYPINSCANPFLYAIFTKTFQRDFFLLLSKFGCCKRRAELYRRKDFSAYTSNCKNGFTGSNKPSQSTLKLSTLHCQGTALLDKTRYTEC

SMILES	Efficacy
COc1cccc(-c2nc(SC)nc3sc(C(=O)NC(C)(C)C)c(N)c23)c1OC	50.1%
COc1cccc(-c2nc(SC)nc3sc(C(=O)NNC(=O)OC(C)(C)C)c(N)c23)c1	2.4%
COc1cccc(-c2nc(SC)nc3sc(C(=O)N(C)C(C)(C)C)c(N)c23)c1	47.8%
COc1cccc(-c2nc(SC)nc3sc(C(=O)NNC(C)(C)C)c(N)c23)c1	6%
COc1cccc(-c2nc(SC)nc3sc(C(=O)NCc4ccccc4)c(N)c23)c1	7.8%
COc1cccc(-c2nc(SC)nc3sc(C(=O)NN)c(N)c23)c1	8.5%
COc1cccc(-c2nc(SC)nc3sc(C(=O)NC(C)(C)C)c(N)c23)c1	45.8%
COc1cccc(-c2nc(SC)nc3sc(C(=O)NCCO)c(N)c23)c1	20.5%
COc1cccc(-c2nc(SC)nc3sc(C(=O)N(C)C)c(N)c23)c1	11%
CCNC(=O)c1sc2nc(SC)nc(-c3cccc(OC)c3)c2c1N	26.9%
CSc1nc(-c2cccc(O)c2)c2c(N)c(C(=O)NC(C)(C)C)sc2n1	63.9%
COc1cccc(-c2nc(SC)nc3sc(C(=O)NCCc4ccccc4)c(N)c23)c1	25.6%
COc1cccc(-c2nc(SC)nc3sc(C(=O)NC(C)(C)C)c(N)c23)c1F	46.3%
COc1cccc(-c2nc(SC)nc3sc(C(=O)OC(C)(C)C)c(N)c23)c1	23.8%
COc1cccc(-c2nc(SC)nc3sc(C(=O)NCC#N)c(N)c23)c1	20.3%
CCOC(=O)c1sc2nc(SC)nc(-c3cccc(OC)c3)c2c1N	4.2%

molecular target: Thyrotropin receptor (Homo sapiens) (UniProt P16473); experiment: Agonist activity at TSHR expressed in HEK293 EM cells measured by intracellular cAMP accumulation relative to TSH; format: functional, cell-based
Outline: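 Human TSHR stably expressed in HEK 293 EM cells, cultured 48 h, then incubated 1 h in serum-free DMEM with 1 mM IBMX and compound (0-100 µM) at 5% CO₂. Lysates assayed for cAMP by enzyme immunoassay. […] Maximal response expressed as % of bovine TSH response, reference 100 mU/mL. Two independent experiments in duplicate.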

Sequence of Thyrotropin receptor (Homo sapiens) (P16473 whole entry): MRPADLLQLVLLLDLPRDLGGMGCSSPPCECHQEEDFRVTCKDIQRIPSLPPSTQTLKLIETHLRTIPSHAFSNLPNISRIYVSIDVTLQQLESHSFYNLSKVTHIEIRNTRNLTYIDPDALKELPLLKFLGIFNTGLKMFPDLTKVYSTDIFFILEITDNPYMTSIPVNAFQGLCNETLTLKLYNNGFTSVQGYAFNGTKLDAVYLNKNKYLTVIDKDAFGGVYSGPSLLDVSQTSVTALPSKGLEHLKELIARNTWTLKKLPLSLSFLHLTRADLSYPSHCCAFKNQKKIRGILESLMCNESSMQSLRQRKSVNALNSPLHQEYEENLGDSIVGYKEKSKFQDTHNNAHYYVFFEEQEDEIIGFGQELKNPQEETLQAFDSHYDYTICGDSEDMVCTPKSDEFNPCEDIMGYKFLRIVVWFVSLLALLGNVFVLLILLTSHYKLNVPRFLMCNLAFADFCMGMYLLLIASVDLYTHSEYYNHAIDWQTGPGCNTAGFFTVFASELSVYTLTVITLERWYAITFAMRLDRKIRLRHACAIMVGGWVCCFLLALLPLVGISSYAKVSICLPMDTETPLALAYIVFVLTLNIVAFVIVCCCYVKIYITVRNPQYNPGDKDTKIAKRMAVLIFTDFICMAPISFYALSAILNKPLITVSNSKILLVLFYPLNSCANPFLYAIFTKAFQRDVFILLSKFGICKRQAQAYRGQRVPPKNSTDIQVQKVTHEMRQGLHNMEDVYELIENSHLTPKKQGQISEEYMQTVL

SMILES	Efficacy
COc1cccc(-c2nc(SC)nc3sc(C(=O)NC(C)(C)C)c(N)c23)c1OC	3%
COc1cccc(-c2nc(SC)nc3sc(C(=O)NNC(=O)OC(C)(C)C)c(N)c23)c1	1.9%
COc1cccc(-c2nc(SC)nc3sc(C(=O)N(C)C(C)(C)C)c(N)c23)c1	3.6%
COc1cccc(-c2nc(SC)nc3sc(C(=O)NNC(C)(C)C)c(N)c23)c1	6.4%
COc1cccc(-c2nc(SC)nc3sc(C(=O)NCc4ccccc4)c(N)c23)c1	3%
COc1cccc(-c2nc(SC)nc3sc(C(=O)NN)c(N)c23)c1	6.1%
COc1cccc(-c2nc(SC)nc3sc(C(=O)NC(C)(C)C)c(N)c23)c1	23.4%
CSc1nc(-c2cccc(F)c2)c2c(N)c(C(=O)NC(C)(C)C)sc2n1	8.1%
COc1cccc(-c2nc(SC)nc3sc(C(=O)NCCO)c(N)c23)c1	2.9%
COc1cccc(-c2nc(SC)nc3sc(C(=O)N(C)C)c(N)c23)c1	4%
CCNC(=O)c1sc2nc(SC)nc(-c3cccc(OC)c3)c2c1N	2.3%
CSc1nc(-c2cccc(O)c2)c2c(N)c(C(=O)NC(C)(C)C)sc2n1	11.2%
COc1cccc(-c2nc(SC)nc3sc(C(=O)NCCc4ccccc4)c(N)c23)c1	4.3%
COc1cccc(-c2nc(SC)nc3sc(C(=O)NCC#N)c(N)c23)c1	3.6%
CCOC(=O)c1sc2nc(SC)nc(-c3cccc(OC)c3)c2c1N	1.5%
